Source: ChEMBL document CHEMBL3228007, “Ergot alkaloids. Synthesis of nitrosourea derivatives of ergolines as potential anticancer agents” (J Med Chem, 1979)

Experiments:
Mus musculus [1] = assay: Toxicity in mouse allografted with mouse L1210 cells assessed as survival at 50 mg/kg; type: organism-based; design: dose 50 mg/kg; conditions: in vivo
Outline: (§1)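 Mice bearing L1210 leukemia, six per dose group, given compound as a suspension across a range of mg/kg doses. Antitumor read-out is T/C, with cures per group recorded. Toxicity is judged by body weight loss, with loss over 4 g flagged.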

Mus musculus [2] = assay: Toxicity in mouse allografted with mouse L1210 cells assessed as survival at 25 mg/kg; type: organism-based; design: dose 25 mg/kg; conditions: in vivo; outline: as §1
Mus musculus [3] = assay: Toxicity in mouse allografted with mouse L1210 cells assessed as change in body weight at 100 mg/kg relative to control; type: organism-based; design: dose 100 mg/kg; conditions: in vivo; outline: as §1
Mus musculus [4] = assay: Toxicity in mouse allografted with mouse L1210 cells assessed as change in body weight at 50 mg/kg relative to control; type: organism-based; design: dose 50 mg/kg; conditions: in vivo; outline: as §1
Mus musculus [5] = assay: Toxicity in mouse allografted with mouse L1210 cells assessed as change in body weight at 25 mg/kg relative to control; type: organism-based; design: dose 25 mg/kg; conditions: in vivo; outline: as §1
Mus musculus [6] = assay: Toxicity in mouse allografted with mouse L1210 cells assessed as change in body weight at 12.5 mg/kg relative to control; type: organism-based; design: dose 12.5 mg/kg; conditions: in vivo; outline: as §1
Mus musculus [7] = assay: Toxicity in mouse allografted with mouse L1210 cells assessed as change in body weight at 6.25 mg/kg relative to control; type: organism-based; design: dose 6.25 mg/kg; conditions: in vivo; outline: as §1
L1210 [8] = assay: Antitumor activity against mouse L1210 cells allografted in mouse assessed as tumor growth inhibition at 50 mg/kg relative to control; type: functional; outline: as §1
L1210 [9] = assay: Antitumor activity against mouse L1210 cells allografted in mouse assessed as tumor growth inhibition at 25 mg/kg relative to control; type: functional; outline: as §1
L1210 [10] = assay: Antitumor activity against mouse L1210 cells allografted in mouse assessed as tumor growth inhibition at 12.5 mg/kg relative to control; type: functional; outline: as §1
L1210 [11] = assay: Antitumor activity against mouse L1210 cells allografted in mouse assessed as tumor growth inhibition at 6.25 mg/kg relative to control; type: functional
Outline: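 L1210 leukemia in mice, six per group; compound given as a suspension across a range of dose levels; activity expressed as T/C, with cures and weight loss recorded.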

Mus musculus [12] = assay: Toxicity in mouse allografted with mouse L1210 cells assessed as survival at 12.5 mg/kg; type: organism-based; design: dose 12.5 mg/kg; conditions: in vivo; outline: as §1
Mus musculus [13] = assay: Toxicity in mouse allografted with mouse L1210 cells assessed as survival at 6.25 mg/kg; type: organism-based; design: dose 6.25 mg/kg; conditions: in vivo; outline: as §1
Rattus norvegicus = species: Rattus norvegicus; assay: Inhibition of prolactin release in rat at 10 ug relative to control; type: functional
Mus musculus [14] = assay: Toxicity in mouse allografted with mouse L1210 cells assessed as survival at 400 mg/kg; type: organism-based; design: dose 400 mg/kg; conditions: in vivo; outline: as §1
Mus musculus [15] = assay: Toxicity in mouse allografted with mouse L1210 cells assessed as survival at 200 mg/kg; type: organism-based; design: dose 200 mg/kg; conditions: in vivo; outline: as §1
Mus musculus [16] = assay: Toxicity in mouse allografted with mouse L1210 cells assessed as survival at 100 mg/kg; type: organism-based; design: dose 100 mg/kg; conditions: in vivo; outline: as §1
Mus musculus [17] = assay: Toxicity in mouse allografted with mouse L1210 cells assessed as change in body weight at 400 mg/kg relative to control; type: organism-based; design: dose 400 mg/kg; conditions: in vivo; outline: as §1
Mus musculus [18] = assay: Toxicity in mouse allografted with mouse L1210 cells assessed as change in body weight at 200 mg/kg relative to control; type: organism-based; design: dose 200 mg/kg; conditions: in vivo; outline: as §1
L1210 [19] = assay: Antitumor activity against mouse L1210 cells allografted in mouse assessed as tumor growth inhibition at 200 mg/kg relative to control; type: functional; outline: as §1
L1210 [20] = assay: Antitumor activity against mouse L1210 cells allografted in mouse assessed as tumor growth inhibition at 100 mg/kg relative to control; type: functional; outline: as §1
Mus musculus [21] = assay: Toxicity in mouse allografted with mouse P388 cells assessed as survival at 100 mg/kg; type: organism-based; design: dose 100 mg/kg; conditions: in vivo
Mus musculus [22] = assay: Toxicity in mouse allografted with mouse P388 cells assessed as survival at 50 mg/kg; type: organism-based; design: dose 50 mg/kg; conditions: in vivo
Mus musculus [23] = assay: Toxicity in mouse allografted with mouse P388 cells assessed as survival at 25 mg/kg; type: organism-based; design: dose 25 mg/kg; conditions: in vivo
Mus musculus [24] = assay: Toxicity in mouse allografted with mouse P388 cells assessed as change in body weight at 100 mg/kg relative to control; type: organism-based; design: dose 100 mg/kg; conditions: in vivo
Mus musculus [25] = assay: Toxicity in mouse allografted with mouse P388 cells assessed as change in body weight at 50 mg/kg relative to control; type: organism-based; design: dose 50 mg/kg; conditions: in vivo
Mus musculus [26] = assay: Toxicity in mouse allografted with mouse P388 cells assessed as change in body weight at 25 mg/kg relative to control; type: organism-based; design: dose 25 mg/kg; conditions: in vivo
P388 [27] = assay: Antitumor activity against mouse P388 cells allografted in mouse assessed as tumor growth inhibition at 100 mg/kg relative to control; type: functional
P388 [28] = assay: Antitumor activity against mouse P388 cells allografted in mouse assessed as tumor growth inhibition at 50 mg/kg relative to control; type: functional
P388 [29] = assay: Antitumor activity against mouse P388 cells allografted in mouse assessed as tumor growth inhibition at 25 mg/kg relative to control; type: functional
L1210 [30] = assay: Antitumor activity against mouse L1210 cells allografted in mouse assessed as tumor growth inhibition at 400 mg/kg relative to control; type: functional; outline: as §1

In the case of `C[C@H]1CC[C@H](NC(=O)N(CCCl)N=O)CC1`, the Activity (Mus musculus [1]) is reported as “Non-toxic”, the Activity (Mus musculus [2]) is reported as “Non-toxic” and the Activity (Mus musculus [3]) is reported as -6.6 g. For the same compound, the Activity (Mus musculus [4]) was -4.8 g, the Activity (Mus musculus [5]) was -3.4 g and the Activity (Mus musculus [6]) was -0.2 g. For the same compound, the Activity (Mus musculus [7]) was 0.4 g, the T/C (L1210 [8]) was 327% and the T/C (L1210 [9]) was 301%. The T/C (L1210 [10]) was 256%, the T/C (L1210 [11]) was 187% and the Activity (Mus musculus [12]) was “Not Active”. For the same compound, the Activity (Mus musculus [13]) was “Non-toxic”.

For `CN1C[C@H](N)C[C@@H]2c3cccc4[nH]cc(c34)C[C@H]21`, the “inhibition (INH)” value (Rattus norvegicus) was 57%.

`CN1C[C@H](NC(=O)N(CCCl)N=O)C[C@@H]2c3cccc4[nH]cc(c34)C[C@H]21` was tested, and the “inhibition (INH)” value (Rattus norvegicus) was 28%, the Activity (Mus musculus [14]) was “Non-toxic” and the Activity (Mus musculus [15]) was “Non-toxic”. For the same compound, the Activity (Mus musculus [16]) was “Non-toxic”, the Activity (Mus musculus [1]) was “Non-toxic” and the Activity (Mus musculus [2]) was “Non-toxic”. The Activity (Mus musculus [17]) was -7.6 g, the Activity (Mus musculus [18]) was -6 g and the Activity (Mus musculus [3]) was -4 g. It also gave an Activity (Mus musculus [4]) of -2.8 g, an Activity (Mus musculus [5]) of -1.4 g and an Activity (Mus musculus [6]) of -1.2 g. It also gave a T/C (L1210 [19]) of 390%, a T/C (L1210 [20]) of 248% and a T/C (L1210 [8]) of 154%. The T/C (L1210 [9]) was 137% and the T/C (L1210 [10]) was 119%.

In the case of `CN1C[C@H](NC(=O)N(CCCl)N=O)C[C@@H]2c3cccc4c3c(cn4N=O)C[C@H]21`, the “inhibition (INH)” value (Rattus norvegicus) is reported as 17%, the Activity (Mus musculus [21]) is reported as “Non-toxic” and the Activity (Mus musculus [22]) is reported as “Non-toxic”. The Activity (Mus musculus [23]) was “Non-toxic”, the Activity (Mus musculus [14]) was “Non-toxic” and the Activity (Mus musculus [15]) was “Non-toxic”. For the same compound, the Activity (Mus musculus [16]) was “Non-toxic”, the Activity (Mus musculus [1]) was “Non-toxic” and the Activity (Mus musculus [2]) was “Non-toxic”. The Activity (Mus musculus [24]) was -1.8 g, the Activity (Mus musculus [25]) was 0 g and the Activity (Mus musculus [26]) was -0.4 g. For the same compound, the Activity (Mus musculus [17]) was -6.4 g, the Activity (Mus musculus [18]) was -5.2 g and the Activity (Mus musculus [3]) was -3.4 g. The Activity (Mus musculus [4]) was -2.2 g, the Activity (Mus musculus [5]) was -1.8 g and the Activity (Mus musculus [6]) was -1.2 g. It also gave a T/C (P388 [27]) of 201%, a T/C (P388 [28]) of 166% and a T/C (P388 [29]) of 137%. For the same compound, the T/C (L1210 [30]) was 289%, the T/C (L1210 [19]) was 164% and the T/C (L1210 [20]) was 144%. The T/C (L1210 [8]) was 121%, the T/C (L1210 [9]) was 117% and the T/C (L1210 [10]) was 105%.

For `CN1CC(CO)=C[C@@H]2c3cccc4c3c(cn4N=O)C[C@H]21`, the “inhibition (INH)” value (Rattus norvegicus) was 36%.

In the case of `CN1CC(COC(=O)NCCCl)=C[C@@H]2c3cccc4[nH]cc(c34)C[C@H]21`, the “inhibition (INH)” value (Rattus norvegicus) is reported as 87%.

For `CN1CC(CO)=C[C@@H]2c3cccc4[nH]cc(c34)C[C@H]21`, the “inhibition (INH)” value (Rattus norvegicus) was 71%.

In the case of `CC(C)[C@H]1C(=O)N2CCC[C@H]2[C@]2(O)O[C@](NC(=O)[C@@H]3C=C4c5cccc6[nH]cc(c56)C[C@H]4N(C)C3)(C(C)C)C(=O)N12` [ERGOCORNINE], the “inhibition (INH)” value (Rattus norvegicus) is reported as 88%.

In the case of `CN1C[C@H](CC#N)C[C@@H]2c3cccc4[nH]c(Cl)c(c34)C[C@H]21` [LERGOTRILE], the “inhibition (INH)” value (Rattus norvegicus) is reported as 71%.
